Results on 11 compounds are retold here after ChEMBL document CHEMBL3860059, “Design, Synthesis, and Biological Evaluation of First-in-Class Dual Acting Histone Deacetylases (HDACs) and Phosphodiesterase 5 (PDE5) Inhibitors for the Treatment of Alzheimer's Disease” (J Med Chem, 2016).

Series [1] can be described thus: Selectivity ratio of pLC50 for mouse primary glial cells to pLC50 for human THLE2 cells. It counts as ADME, cell-based. To be noted: mouse primary glial cells versus THLE2 cells.
For series [2], the target named is cGMP-specific 3',5'-cyclic phosphodiesterase (Homo sapiens, UniProt O76074). Kind of series: Inhibition of full length recombinant human N-terminal GST-tagged PDE5A1 expressed in baculovirus infected Sf9 cells using cGMP as substrate after 30 mins by HTRF assay.
In the next series the target is Histone deacetylase 1 (Homo sapiens, UniProt Q13547). Description: Inhibition of full length recombinant human C-terminal His/Flag-tagged HDAC1 expressed in baculovirus infected Sf9 cells using fluorogenic HDAC substrate after 30 mins by fluorescence analysis. The method in brief:
(§1)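 Full-length human recombinant HDAC1 (0.4 μg/mL final), HDAC2 (1.5 μg/mL), HDAC3/NCOR2 (0.1 μg/mL) or HDAC6 (3.6 μg/mL) with 10 μM fluorogenic acetyl-lysine substrate and 0.1 mg/mL BSA, 1% DMSO, 30 min at 37 °C; lysine developer 20 min at room temperature; fluorescence ex 355/em 460 nm. Vehicle = positive control, no enzyme = negative; IC50 from curve fit.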

Another series concerns the target Histone deacetylase 2 (Homo sapiens, UniProt Q92769). Description: Inhibition of full length recombinant human C-terminal His-tagged HDAC2 expressed in baculovirus infected Sf9 cells using fluorogenic HDAC substrate after 30 mins by fluorescence analysis. The method in brief:
as §1

Series [3] addresses Histone deacetylase 3/Nuclear receptor corepressor 2 (HDAC3/NCoR2) (Homo sapiens, UniProt O15379). Kind of series: Inhibition of full length recombinant human C-terminal His-tagged HDAC3/N-terminal GST-tagged NCOR2 (395 to 489 residues) expressed in baculovirus infected Sf9 cells using fluorogenic HDAC substrate after 30 mins by fluorescence analysis.
Series [4] deals with T1, Protein deacetylase HDAC6 (Homo sapiens, UniProt Q9UBN7).
T1 sequence (Q9UBN7 whole entry): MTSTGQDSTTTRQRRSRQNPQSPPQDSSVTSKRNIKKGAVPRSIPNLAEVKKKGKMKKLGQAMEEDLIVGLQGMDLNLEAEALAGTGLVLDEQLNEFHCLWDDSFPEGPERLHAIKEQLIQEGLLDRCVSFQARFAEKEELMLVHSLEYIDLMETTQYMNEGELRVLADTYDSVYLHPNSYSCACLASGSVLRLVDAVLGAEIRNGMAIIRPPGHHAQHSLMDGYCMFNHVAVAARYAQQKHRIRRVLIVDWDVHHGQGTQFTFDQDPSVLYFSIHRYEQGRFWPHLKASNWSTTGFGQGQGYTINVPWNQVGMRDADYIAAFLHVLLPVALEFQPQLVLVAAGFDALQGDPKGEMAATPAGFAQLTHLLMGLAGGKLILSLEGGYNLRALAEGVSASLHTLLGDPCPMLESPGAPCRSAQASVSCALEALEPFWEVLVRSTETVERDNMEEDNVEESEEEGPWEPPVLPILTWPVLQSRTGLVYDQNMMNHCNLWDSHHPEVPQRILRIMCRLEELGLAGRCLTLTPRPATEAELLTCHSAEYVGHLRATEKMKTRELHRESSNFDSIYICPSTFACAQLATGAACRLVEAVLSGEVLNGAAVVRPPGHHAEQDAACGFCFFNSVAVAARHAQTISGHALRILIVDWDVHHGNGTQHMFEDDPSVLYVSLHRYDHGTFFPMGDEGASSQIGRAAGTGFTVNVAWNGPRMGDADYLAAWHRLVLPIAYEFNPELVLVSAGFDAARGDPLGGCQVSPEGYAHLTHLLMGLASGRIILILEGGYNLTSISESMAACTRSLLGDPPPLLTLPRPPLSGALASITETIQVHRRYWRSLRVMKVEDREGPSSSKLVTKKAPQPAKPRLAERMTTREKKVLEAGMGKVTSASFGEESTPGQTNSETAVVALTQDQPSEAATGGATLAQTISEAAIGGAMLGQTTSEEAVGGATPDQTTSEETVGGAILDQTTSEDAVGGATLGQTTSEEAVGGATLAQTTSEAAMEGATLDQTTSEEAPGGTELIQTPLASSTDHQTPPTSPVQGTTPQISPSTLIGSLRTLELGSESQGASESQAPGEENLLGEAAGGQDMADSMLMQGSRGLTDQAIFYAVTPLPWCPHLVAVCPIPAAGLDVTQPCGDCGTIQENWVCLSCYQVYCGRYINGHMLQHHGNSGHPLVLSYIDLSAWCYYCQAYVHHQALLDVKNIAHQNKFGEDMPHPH
Description: Inhibition of full length recombinant human N-terminal GST tagged HDAC6 expressed in baculovirus infected Sf9 cells using fluorogenic HDAC substrate after 30 mins by fluorescence analysis. The method in brief:
as §1

Series [5] can be described thus: Cytotoxicity against human THLE2 cells assessed as reduction in cell viability after 72 hrs by ATP Vialight assay. It counts as toxicity, cell-based, THLE-2. Conditions: read-out: LC50. The method in brief: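 Immortalized human liver THLE-2 cells in BEGM with 0.7 μg/mL phosphoethanolamine, 0.5 ng/mL EGF, antibiotics and 10% FBS, seeded at 10,000 cells/well and left 24 h at 37 °C. Compounds were added at final 0–100 μM in 1% DMSO for 72 h. Cellular ATP was read by luminescence after 45 min lysis.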

Series [6] is described as follows: Cytotoxicity against mouse primary glial cells assessed as reduction in cell viability after 72 hrs by luminescence based ATPlite assay. It counts as toxicity. To be noted: read-out: LC50. The method in brief: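 Primary neuron/glia cultures from embryonic mouse brain were grown 5 days at 37 °C (5% CO2) to allow neuron formation. Compounds were then added at final 0–100 μM in 1% DMSO for 72 h. Cellular ATP was read by luminescence after 10 min with reagent at room temperature.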

Series [7] in a line: Passive membrane permeability of the compound at 50 uM after 18 hrs by PAMPA. Conditions: read-out: Peff. It counts as ADME. The method in brief:
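PAMPA: 50 μM donor solution in PBS/EtOH 70:30 over PVDF membrane precoated with PBL/dodecane (20 mg/mL); PBS/EtOH acceptor; 18 h at 20 °C without shaking; duplicates; donor and acceptor concentrations by UV absorbance corrected against vehicle.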

Series [8] is described as follows: Dissociation constant, pKa of the compound. It counts as physicochemical.
The nature of series [9]: Selectivity ratio of pIC50 for full length recombinant human N-terminal GST tagged HDAC6 expressed in baculovirus infected Sf9 cells to pIC50 for full length recombinant human C-terminal His/Flag-tagged HDAC1 expressed in baculovirus infected Sf9 cells.

Histone deacetylase 1, sequence (Q13547 whole entry): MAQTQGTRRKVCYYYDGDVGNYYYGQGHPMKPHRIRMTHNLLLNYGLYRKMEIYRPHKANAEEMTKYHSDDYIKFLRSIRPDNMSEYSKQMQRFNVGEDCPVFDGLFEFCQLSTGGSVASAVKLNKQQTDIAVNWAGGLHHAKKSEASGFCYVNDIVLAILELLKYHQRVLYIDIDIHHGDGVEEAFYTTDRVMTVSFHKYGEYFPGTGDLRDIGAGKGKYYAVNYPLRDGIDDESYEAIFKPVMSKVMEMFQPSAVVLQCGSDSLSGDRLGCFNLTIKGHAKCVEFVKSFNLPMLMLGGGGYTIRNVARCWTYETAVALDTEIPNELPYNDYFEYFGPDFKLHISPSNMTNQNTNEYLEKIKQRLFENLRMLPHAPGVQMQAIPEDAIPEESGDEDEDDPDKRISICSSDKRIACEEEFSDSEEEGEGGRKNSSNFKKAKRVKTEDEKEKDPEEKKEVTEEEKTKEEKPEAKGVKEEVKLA
Histone deacetylase 2, sequence (Q92769 whole entry): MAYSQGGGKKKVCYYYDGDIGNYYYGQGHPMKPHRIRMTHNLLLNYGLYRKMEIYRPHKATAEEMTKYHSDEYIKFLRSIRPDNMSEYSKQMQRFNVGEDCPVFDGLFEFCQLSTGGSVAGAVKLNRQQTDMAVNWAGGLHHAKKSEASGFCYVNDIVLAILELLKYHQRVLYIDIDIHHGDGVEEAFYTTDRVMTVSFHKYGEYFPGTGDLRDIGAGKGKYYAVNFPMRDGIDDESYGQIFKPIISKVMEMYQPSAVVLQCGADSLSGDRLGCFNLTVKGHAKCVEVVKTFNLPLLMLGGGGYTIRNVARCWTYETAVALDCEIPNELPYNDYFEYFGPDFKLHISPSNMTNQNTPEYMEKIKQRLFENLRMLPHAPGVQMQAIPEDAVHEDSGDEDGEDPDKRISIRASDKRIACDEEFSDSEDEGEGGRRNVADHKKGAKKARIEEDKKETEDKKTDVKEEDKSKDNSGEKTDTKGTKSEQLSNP
Histone deacetylase 3/Nuclear receptor corepressor 2 (HDAC3/NCoR2), sequence (O15379 whole entry, the tested form may be a part): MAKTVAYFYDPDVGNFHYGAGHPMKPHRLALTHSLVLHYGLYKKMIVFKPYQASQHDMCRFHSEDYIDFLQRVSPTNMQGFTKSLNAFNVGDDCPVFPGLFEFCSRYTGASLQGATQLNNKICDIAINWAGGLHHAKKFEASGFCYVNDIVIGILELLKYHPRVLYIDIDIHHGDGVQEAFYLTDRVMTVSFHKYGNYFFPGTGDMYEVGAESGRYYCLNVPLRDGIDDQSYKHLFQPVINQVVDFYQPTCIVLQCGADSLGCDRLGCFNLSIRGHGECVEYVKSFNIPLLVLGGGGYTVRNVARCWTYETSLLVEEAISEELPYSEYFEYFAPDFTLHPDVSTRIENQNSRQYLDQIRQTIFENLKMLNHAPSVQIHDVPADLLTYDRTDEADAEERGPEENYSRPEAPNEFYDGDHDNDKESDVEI
Histone deacetylase 3/Nuclear receptor corepressor 2 (HDAC3/NCoR2), sequence (Q9Y618 whole entry, further chain, the tested form may be a part): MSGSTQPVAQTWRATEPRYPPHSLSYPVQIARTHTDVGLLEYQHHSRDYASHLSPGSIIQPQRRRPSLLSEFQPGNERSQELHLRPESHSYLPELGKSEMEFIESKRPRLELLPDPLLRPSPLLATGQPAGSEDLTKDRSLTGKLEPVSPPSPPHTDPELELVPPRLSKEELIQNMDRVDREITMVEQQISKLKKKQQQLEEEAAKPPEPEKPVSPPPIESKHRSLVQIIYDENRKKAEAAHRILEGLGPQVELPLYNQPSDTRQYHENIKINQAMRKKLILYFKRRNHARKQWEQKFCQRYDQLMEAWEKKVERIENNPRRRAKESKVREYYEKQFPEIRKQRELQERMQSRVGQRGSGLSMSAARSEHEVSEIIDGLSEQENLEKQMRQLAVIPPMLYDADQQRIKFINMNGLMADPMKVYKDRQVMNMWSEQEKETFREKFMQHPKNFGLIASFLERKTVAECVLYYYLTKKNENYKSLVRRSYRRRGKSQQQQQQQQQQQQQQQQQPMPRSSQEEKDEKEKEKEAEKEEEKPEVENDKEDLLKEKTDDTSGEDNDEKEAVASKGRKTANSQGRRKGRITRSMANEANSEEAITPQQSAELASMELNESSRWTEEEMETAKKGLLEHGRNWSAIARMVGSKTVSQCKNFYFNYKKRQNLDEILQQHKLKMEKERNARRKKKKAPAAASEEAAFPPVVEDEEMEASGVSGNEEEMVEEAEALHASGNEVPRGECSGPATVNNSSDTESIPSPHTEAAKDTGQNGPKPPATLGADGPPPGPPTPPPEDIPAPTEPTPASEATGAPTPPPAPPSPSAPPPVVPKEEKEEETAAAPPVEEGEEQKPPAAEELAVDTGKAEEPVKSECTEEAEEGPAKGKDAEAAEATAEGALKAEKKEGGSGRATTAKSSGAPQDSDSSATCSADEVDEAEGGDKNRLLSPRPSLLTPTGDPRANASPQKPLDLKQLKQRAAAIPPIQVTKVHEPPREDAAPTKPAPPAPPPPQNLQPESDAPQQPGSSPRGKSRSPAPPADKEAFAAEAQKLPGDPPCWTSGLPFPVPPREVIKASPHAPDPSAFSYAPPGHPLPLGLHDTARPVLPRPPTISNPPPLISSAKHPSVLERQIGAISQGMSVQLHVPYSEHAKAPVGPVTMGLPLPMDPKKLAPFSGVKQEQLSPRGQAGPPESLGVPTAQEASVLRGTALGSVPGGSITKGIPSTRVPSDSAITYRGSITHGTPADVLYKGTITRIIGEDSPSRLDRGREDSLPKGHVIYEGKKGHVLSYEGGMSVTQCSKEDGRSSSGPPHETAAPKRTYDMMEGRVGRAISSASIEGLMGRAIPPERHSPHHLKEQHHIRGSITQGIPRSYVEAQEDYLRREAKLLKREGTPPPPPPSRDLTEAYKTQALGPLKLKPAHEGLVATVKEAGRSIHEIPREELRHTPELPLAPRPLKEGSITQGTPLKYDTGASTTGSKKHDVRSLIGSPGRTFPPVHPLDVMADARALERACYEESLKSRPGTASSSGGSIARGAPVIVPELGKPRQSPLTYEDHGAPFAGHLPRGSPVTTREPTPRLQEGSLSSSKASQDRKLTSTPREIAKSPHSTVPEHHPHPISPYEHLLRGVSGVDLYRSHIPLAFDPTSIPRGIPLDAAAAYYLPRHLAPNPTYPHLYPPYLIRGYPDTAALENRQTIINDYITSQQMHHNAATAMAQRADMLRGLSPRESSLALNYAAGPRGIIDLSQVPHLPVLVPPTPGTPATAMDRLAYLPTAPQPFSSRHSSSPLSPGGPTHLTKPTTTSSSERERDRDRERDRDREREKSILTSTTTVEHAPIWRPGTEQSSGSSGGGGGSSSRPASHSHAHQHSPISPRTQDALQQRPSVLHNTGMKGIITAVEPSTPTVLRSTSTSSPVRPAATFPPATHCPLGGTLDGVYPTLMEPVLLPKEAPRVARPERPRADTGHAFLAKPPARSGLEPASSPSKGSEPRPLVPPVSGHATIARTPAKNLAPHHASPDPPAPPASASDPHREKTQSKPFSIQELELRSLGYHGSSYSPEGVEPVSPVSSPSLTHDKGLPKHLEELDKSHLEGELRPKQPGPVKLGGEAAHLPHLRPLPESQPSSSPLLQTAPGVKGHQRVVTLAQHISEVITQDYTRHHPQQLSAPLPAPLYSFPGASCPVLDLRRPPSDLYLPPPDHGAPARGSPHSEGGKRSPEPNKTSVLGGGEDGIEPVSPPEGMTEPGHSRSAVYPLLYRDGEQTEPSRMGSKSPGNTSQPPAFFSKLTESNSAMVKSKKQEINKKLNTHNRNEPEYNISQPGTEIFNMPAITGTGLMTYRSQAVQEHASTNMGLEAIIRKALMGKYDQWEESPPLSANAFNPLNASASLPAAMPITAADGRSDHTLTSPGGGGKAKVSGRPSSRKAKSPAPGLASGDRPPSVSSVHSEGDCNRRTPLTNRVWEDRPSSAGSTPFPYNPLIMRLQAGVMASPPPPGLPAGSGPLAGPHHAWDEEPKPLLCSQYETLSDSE

For the compound `CCCc1nn(C)c2c(=O)[nH]c(-c3cc(S(=O)(=O)NC4CCN(c5ncc(C(=O)NO)cn5)CC4)ccc3OCC)nc12`, the selectivity ratio in series [1] is below 0.4. The IC50 in series [2] came out at 0.6 nM; at Histone deacetylase 1 it was 57 nM; on Histone deacetylase 2, 341 nM; in series [3], 54 nM; in [4], 59 nM. The results for the CC50 at 72 h in series [5] and in series [6] were 11.9 µM and 4.95 µM, respectively. The Papp at 18 h, 50 µM in [7] is 0.1 ×10⁻⁶ cm/s.
As to `CCCc1nn(C)c2c(=O)[nH]c(-c3cc(S(=O)(=O)Nc4ccc(/C=C/C(=O)NO)cc4)ccc3OCC)nc12`, the selectivity ratio in series [1] is below 0.4. Also, the IC50 in [2] was 1 nM; at Histone deacetylase 1, 356 nM; at Histone deacetylase 2 it was 1310 nM; in [4], 84 nM. In addition, the CC50 at 72 h in series [5] is 27.4 µM; in series [6], 30.3 µM. In [7], the Papp at 18 h, 50 µM was 0.23 ×10⁻⁶ cm/s.
With `CCCc1nn(C)c2c(=O)[nH]c(-c3cc(N4CCC(CC(=O)NO)CC4)ccc3OCC)nc12`, the selectivity ratio in series [1] was below 0.4. Also, the IC50 in series [2] is 65 nM; on Histone deacetylase 1 it was 5860 nM; at Histone deacetylase 2, above 20000 nM; in series [4], 1090 nM. The figures for the CC50 at 72 h in [5] and in series [6] were 88.7 µM and above 100 µM, respectively. The Papp at 18 h, 50 µM in [7] came out at 0.49 ×10⁻⁶ cm/s.
With `CCCc1nn(C)c2c(=O)[nH]c(-c3cc(CC4CCN(c5ccc(C(=O)NO)cc5)CC4)ccc3OCC)nc12`, the IC50 in [2] was 121 nM; at Histone deacetylase 1 it was above 20000 nM; on Histone deacetylase 2 it was above 20000 nM; in [4] it was above 20000 nM. The compound further came in with a pKa in series [8] of 8.73.
Regarding `CCCc1nn(C)c2c(=O)[nH]c(-c3cc(Cc4ccc(CCC(=O)NO)cc4)ccc3OCC)nc12`, the IC50 was 13 nM in series [2]; 2420 nM at Histone deacetylase 1; above 20000 nM at Histone deacetylase 2; above 20000 nM in [3]; 2350 nM in series [4].
Consider `CCCc1nn(C)c2c(=O)[nH]c(-c3cc(NC4CCN(c5ncc(C(=O)NO)cn5)CC4)ccc3OCC)nc12`, for which, in series [1], the selectivity ratio was below 0.4. Also, the IC50 was 5 nM in [2]; 68 nM on Histone deacetylase 1; 490 nM on Histone deacetylase 2; 31 nM in series [3]; 441 nM in series [4]. The Ratio pIC50 in [9] is above 0.6. The CC50 at 72 h in series [5] came out at 2.57 µM. In addition, the Papp at 18 h, 50 µM in [7] turned out to be 1.34 ×10⁻⁶ cm/s.
Consider `CCCc1nn(C)c2c(=O)[nH]c(-c3cc(CC4CCN(c5ccc(C(=O)NO)cn5)CC4)ccc3OCC)nc12`, for which the IC50 was 57 nM in series [2], 1880 nM at Histone deacetylase 1, 6430 nM at Histone deacetylase 2 and 395 nM in [4]. In series [8], this compound displayed a pKa of 8.29.
For the compound `CCCc1nn(C)c2c(=O)[nH]c(-c3cc(CN4CCN(c5ncc(C(=O)NO)cn5)CC4)ccc3OCC)nc12`, the selectivity ratio in series [1] is below 0.4. For the same compound, the IC50 came to 7 nM in series [2], 14 nM on Histone deacetylase 1, 89 nM on Histone deacetylase 2 and 379 nM in series [4]. For the same compound, the Ratio pIC50 in series [9] was above 1. Besides, in [7], the Papp at 18 h, 50 µM came out at 0.89 ×10⁻⁶ cm/s.
For the compound `CCCc1nn(C)c2c(=O)[nH]c(-c3cc(S(=O)(=O)N4CCN(c5ncc(C(=O)NO)cn5)CC4)ccc3OCC)nc12`, in [1], the selectivity ratio was below 0.4. Further, the IC50 is 3 nM in [2]; 8 nM on Histone deacetylase 1; 117 nM on Histone deacetylase 2; 36 nM in series [3]; 268 nM in [4]. Also, the Ratio pIC50 in series [9] was above 1. For the same compound, the results for the CC50 at 72 h in series [5] and in series [6] were 1.46 µM and 2.15 µM, respectively. Also, the Papp at 18 h, 50 µM in series [7] came out at 0.72 ×10⁻⁶ cm/s.
As for `CN1CC(=O)N2[C@H](c3ccc4c(c3)OCO4)c3[nH]c4ccccc4c3C[C@@H]2C1=O`, the CC50 at 72 h in series [5] is 60.3 µM; in series [6], 110 µM. The Papp at 18 h, 50 µM in series [7] came out at 2.68 ×10⁻⁶ cm/s.
As for `CCCc1nn(C)c2c(=O)[nH]c(-c3cc(N(C)C4CCN(c5ncc(C(=O)NO)cn5)CC4)ccc3OCC)nc12`, the IC50 in [2] was found to be 10 nM; on Histone deacetylase 1, 25 nM; on Histone deacetylase 2 it was 166 nM; in series [3], 43 nM; in series [4], 584 nM. Also, the Ratio pIC50 in series [9] was above 1.
